The structures appear in SMILES notation. Active and inactive are the calls of the source. No cut-off for these calls is given here.

The values that follow come from ChEMBL document CHEMBL4011623, “Development of 1-((1,4-trans)-4-Aryloxycyclohexyl)-3-arylurea Activators of Heme-Regulated Inhibitor as Selective Activators of the Eukaryotic Initiation Factor 2 Alpha (eIF2α) Phosphorylation Arm of the Integrated Endoplasmic Reticulum Stress Response” (J Med Chem, 2017).

Data set [1] has as its system CRL2813. As to the kind of experiment: Antitumor activity against human CRL2813 cells xenografted in ip dosed NU008 nude mouse assessed as tumor growth inhibition administered qd for 4 days followed by 4 days off and 3 days on for total 28 days. It counts as functional, organism-based. The procedure, abridged:
(§1)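 Male nude mice injected s.c. with CRL-2813 cells; once tumors reached 100–150 mm3, randomized into groups of nine. Given i.p. q.d. at 150 or 37.5 mg/kg (4 days on, 4 off, 3 on; 28 days total) in NMP/Cremophor EL/water at 1 μl/g. Vehicle controls received the mixture alone. Body weight measured twice weekly; tumors by caliper weekly. Mean ± SEM.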

The subject of data set [2] is Mus musculus. The data set can be described thus: Nephrotoxicity in NU008 nude mouse xenografted with human CRL2813 cells at 150 mg/kg, ip qd administered for 4 days followed by 4 days off and 3 days on for total 28 days. It counts as toxicity, organism-based. Conditions: in vivo. The method, boiled down:
(§2)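 Xenograft-bearing nude mice dosed i.p. on the 28-day intermittent schedule (150 or 37.5 mg/kg in NMP/Cremophor EL/water). Euthanized at the end of treatment; organs harvested, fixed and examined histopathologically.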

For data set [3], the target named is Eukaryotic translation initiation factor 2-alpha kinase 1 (Homo sapiens) (UniProt Q9BQI3). As to the kind of experiment: Activation of HRI in human CRL2813cells assessed as decrease in cyclin D1 protein expression at 5 uM after 8 hrs by Western blot analysis. The procedure, abridged: (§3)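 CRL-2813 cells at 70% confluence in serum-containing, antibiotic-free medium; treated at 5 μM for 8 h. Lysed in M-PER on ice for 30 min, equal protein by BCA, SDS-PAGE and immunoblot for CHOP, cyclin D1 and β-actin. Blots representative of three independent experiments.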

Data set [4] has as its target Eukaryotic translation initiation factor 2-alpha kinase 1 (Mus musculus) (UniProt Q9Z2R9). The data set can be described thus: Activation of HRI in mouse KLN cells transfected with 5'UTR of ATF-4 mRNA fused firefly luciferase mRNA and 5'UTR lacking uORF fused renila luciferase mRNA assessed as increase in eIF2alpha phosphorylation by measuring ratio of firefly luciferase to renila luciferase at 5 uM after 16 hrs. It counts as cell-based.

The subject of data set [5] is Mus musculus. The data set can be described thus: Toxicity in NU008 nude mouse xenografted with human CRL2813 cells assessed as body weight change at 150 mg/kg, ip qd administered for 4 days followed by 4 days off and 3 days on for total 28 days. The settings on record: in vivo. It counts as organism-based. The procedure, abridged:
as §1

Data set [6] can be described thus: Tmax in NU008 nude mouse xenografted with human CRL2813 cells at 40 mg/kg, ip by LC-MS analysis. It counts as ADME, organism-based. Conditions: in vivo. The method, boiled down:
(§4)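 Single i.p. dose of 40 mg/kg. Blood sampled before and at 0.5, 1, 2, 4, 6, 24, 48 and 72 h, mixed with 0.1% EDTA. Whole-blood levels quantified by LC-MS/MS (C18 column at 45 °C) against a standard curve. At least three mice per time point, mean ± SEM.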

Data set [7] deals with Eukaryotic translation initiation factor 2-alpha kinase 1 (Mus musculus) (UniProt Q9Z2R9). The data set can be described thus: Activation of HRI in mouse KLN cells transfected with 5'UTR of ATF-4 mRNA fused firefly luciferase mRNA and 5'UTR lacking uORF fused renila luciferase mRNA assessed as increase in eIF2alpha phosphorylation by measuring ratio of firefly luciferase to renila luciferase after 16 hrs. It counts as cell-based.

The subject of data set [8] is Mus musculus. The data set can be described thus: Toxicity in NU008 nude mouse xenografted with human CRL2813 cells assessed as histopathologic change in spleen at 150 mg/kg, ip qd administered for 4 days followed by 4 days off and 3 days on for total 28 days. It counts as organism-based. The settings on record: in vivo. The procedure, abridged:
as §2

Data set [9] concerns Mus musculus. As to the kind of experiment: Toxicity in NU008 nude mouse xenografted with human CRL2813 cells assessed as body weight change at 37.5 mg/kg, ip qd administered for 4 days followed by 4 days off and 3 days on for total 28 days. It counts as organism-based. The settings on record: in vivo. The procedure, abridged: as §1
Data set [10] can be described thus: Effect on beta actin protein expression in human CRL2813 cells at 5 uM after 8 hrs by Western blot analysis. It counts as ADME, cell-based. Conditions: crl2813, 8 h. The procedure, abridged: as §3
For data set [11], the system named is Mus musculus. As to the kind of experiment: Toxicity in NU008 nude mouse xenografted with human CRL2813 cells assessed as histopathologic change in bone marrow at 150 mg/kg, ip qd administered for 4 days followed by 4 days off and 3 days on for total 28 days. The settings on record: in vivo. It counts as organism-based. The method, boiled down:
as §2

Data set [12] addresses Eukaryotic translation initiation factor 2-alpha kinase 1 (Homo sapiens) (UniProt Q9BQI3). The data set can be described thus: Activation of HRI in human CRL2813 cells assessed as increase in eIF2alpha phosphorylation at 5 uM after 2 hrs by Western blot analysis. It counts as cell-based. The procedure, abridged:
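Adherent CRL-2813 melanoma cells exposed to 5 μM for 2 h. Lysates immunoblotted with anti-phosphoserine-51 eIF2α and anti-total eIF2α antibodies after BCA normalization and SDS-PAGE. Gels representative of three independent experiments.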

Data set [13] shares this target. As to the kind of experiment: Activation of HRI in human CRL2813 cells assessed as induction of CHOP mRNA level at 5 uM by real-time PCR relative to 18S RNA. It counts as cell-based. The method, boiled down:
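Fold induction of CHOP mRNA in cells treated at 5 μM, normalized to 18S RNA and expressed relative to DMSO (set to 1). Triplicate samples, three independent experiments, mean ± SEM.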

The target is the same in data set [14]. The data set can be described thus: Activation of HRI in human CRL2813 cells assessed as increase in CHOP protein expression at 5 uM after 8 hrs by Western blot analysis. It counts as cell-based. The method, boiled down: as §3
Data set [15] addresses Eukaryotic translation initiation factor 2-alpha kinase 1 (Mus musculus) (UniProt Q9Z2R9). As to the kind of experiment: Activation of HRI in mouse KLN cells transfected with 5'UTR of ATF-4 mRNA fused firefly luciferase mRNA and 5'UTR lacking uORF fused renila luciferase mRNA assessed as increase in eIF2alpha phosphorylation by measuring ratio of firefly luciferase to renila luciferase at 1.25 uM after 16 hrs. It counts as cell-based.

The subject of data set [16] is Mus musculus. As to the kind of experiment: Neurotoxicity in NU008 nude mouse xenografted with human CRL2813 cells at 150 mg/kg, ip qd administered for 4 days followed by 4 days off and 3 days on for total 28 days. The settings on record: in vivo. It counts as toxicity, organism-based. The method, boiled down:
as §2

Data set [17] can be described thus: Antiproliferative activity against human CRL2813 cells after 5 days by sulforhodamine B assay. It counts as functional, cell-based. Conditions: CRL2813, 120 h. The procedure, abridged: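 CRL-2813 melanoma cells grown 5 days with 0.5–20 μM compound, then fixed in cold 10% TCA and stained with sulforhodamine B. Bound dye measured. Growth % = 100×(T−T0)/(C−T0), with T0 at time zero. IC50 is the concentration giving 50% growth inhibition.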

Data set [18] concerns Mus musculus. The data set can be described thus: Induction of eIF2alpha phosphorylation in tumor of NU008 nude mouse xenografted with human CRL2813 cells at 37.5 to 150 mg/kg, ip qd administered for 3 days by Western blot analysis. It counts as functional, organism-based. The method, boiled down: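 Mice bearing ~200 mm3 CRL-2813 xenografts injected on three consecutive days with vehicle or the same doses used in the efficacy study. Tumors excised, lysed and immunoblotted for phosphorylated and total eIF2α.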

Data set [19] has as its system Mus musculus. The data set can be described thus: Hepatotoxicity in NU008 nude mouse xenografted with human CRL2813 cells at 150 mg/kg, ip qd administered for 4 days followed by 4 days off and 3 days on for total 28 days. It counts as toxicity, organism-based. The settings on record: in vivo. The procedure, abridged:
as §2

Data set [20] concerns Mus musculus. The data set can be described thus: Cardiotoxicity in NU008 nude mouse xenografted with human CRL2813 cells at 150 mg/kg, ip qd administered for 4 days followed by 4 days off and 3 days on for total 28 days. It counts as toxicity, organism-based. Conditions: in vivo. The procedure, abridged:
as §2

Data set [21] is described as follows: Antitumor activity against human CRL2813 cells xenografted in NU008 nude mouse assessed as tumor growth inhibition at 37.5 mg/kg, ip qd administered for 4 days followed by 4 days off and 3 days on for total 28 days relative to control. It counts as functional. Conditions: read-out: TGI. The procedure, abridged:
as §1

Data set [22] in a line: Antitumor activity against human CRL2813 cells xenografted in NU008 nude mouse assessed as tumor growth inhibition at 150 mg/kg, ip qd administered for 4 days followed by 4 days off and 3 days on for total 28 days relative to control. It counts as functional. Conditions: read-out: TGI. The method, boiled down:
as §1

The nature of data set [23]: Apparent half life in NU008 nude mouse xenografted with human CRL2813 cells at 40 mg/kg, ip by LC-MS analysis. It counts as ADME, organism-based. Conditions: in vivo, read-out: t1/2(app) (converted). The procedure, abridged:
as §4

Sequence of Eukaryotic translation initiation factor 2-alpha kinase 1 (Mus musculus) (Q9Z2R9 whole entry, the tested form may be a part): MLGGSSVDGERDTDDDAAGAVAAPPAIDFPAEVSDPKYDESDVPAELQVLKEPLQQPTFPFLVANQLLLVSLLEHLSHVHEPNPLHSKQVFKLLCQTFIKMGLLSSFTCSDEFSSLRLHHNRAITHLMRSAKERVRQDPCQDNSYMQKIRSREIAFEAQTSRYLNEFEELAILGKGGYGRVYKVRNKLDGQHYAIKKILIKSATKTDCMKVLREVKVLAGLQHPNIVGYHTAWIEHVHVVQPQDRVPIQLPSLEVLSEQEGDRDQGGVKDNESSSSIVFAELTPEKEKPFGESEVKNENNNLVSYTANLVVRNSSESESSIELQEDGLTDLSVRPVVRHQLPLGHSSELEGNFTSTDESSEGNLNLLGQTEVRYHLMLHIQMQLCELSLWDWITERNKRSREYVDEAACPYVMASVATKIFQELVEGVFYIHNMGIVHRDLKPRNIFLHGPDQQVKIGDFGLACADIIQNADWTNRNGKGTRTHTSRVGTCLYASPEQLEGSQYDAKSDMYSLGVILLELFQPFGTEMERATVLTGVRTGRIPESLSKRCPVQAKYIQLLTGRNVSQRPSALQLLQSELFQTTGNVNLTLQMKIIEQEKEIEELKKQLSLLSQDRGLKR
Sequence of Eukaryotic translation initiation factor 2-alpha kinase 1 (Homo sapiens) (Q9BQI3 whole entry): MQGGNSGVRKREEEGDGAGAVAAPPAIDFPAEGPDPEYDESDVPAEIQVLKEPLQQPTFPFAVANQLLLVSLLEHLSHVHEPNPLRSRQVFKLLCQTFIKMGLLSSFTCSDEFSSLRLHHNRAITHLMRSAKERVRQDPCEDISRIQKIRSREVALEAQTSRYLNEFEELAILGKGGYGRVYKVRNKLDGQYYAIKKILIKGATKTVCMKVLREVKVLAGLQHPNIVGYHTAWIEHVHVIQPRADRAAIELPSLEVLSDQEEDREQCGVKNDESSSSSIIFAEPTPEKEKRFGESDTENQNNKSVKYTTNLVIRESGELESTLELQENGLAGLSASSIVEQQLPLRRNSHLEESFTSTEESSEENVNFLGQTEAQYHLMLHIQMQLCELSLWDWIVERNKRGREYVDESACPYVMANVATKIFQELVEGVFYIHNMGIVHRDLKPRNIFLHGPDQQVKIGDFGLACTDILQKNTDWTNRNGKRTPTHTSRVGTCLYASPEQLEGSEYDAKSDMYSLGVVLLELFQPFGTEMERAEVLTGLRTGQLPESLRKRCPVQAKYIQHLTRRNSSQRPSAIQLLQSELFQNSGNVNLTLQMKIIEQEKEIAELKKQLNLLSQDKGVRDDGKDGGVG

For the molecule `N#Cc1cc(NC(=O)N[C@H]2CC[C@H](Oc3ccc(C(F)(F)F)cc3)CC2)cc(C(F)(F)F)c1`, the TGI result in data set [1] was “Dose-dependent effect”. In addition, the Activity entry in data set [2] is “Non-Toxic”; in [5] it was < 10%; in data set [7], “Dose-dependent effect”; in data set [8], “Non-Toxic”; in data set [9], < 10%; in data set [10] it was “Non-Toxic”. Also, the Activity entry in data set [11], in data set [16], in data set [19] and in [20] was “Non-Toxic” in each case. Further, the result in data set [3], in [12], in data set [14] and in data set [18] was Active. Further, the Ratio is 13.2 in data set [4] and 5.65 in data set [15]. Besides, the Tmax in [6] lay in the range of 6 to 24 h. Also, the fold change (FC) in data set [13] worked out at 9.87. In [17], 250 nM corresponded to half-maximal inhibition (IC50). Also, the inhibition in vivo at 37.5 mg/kg in [21] came out at 50%. Further, in data set [22], the inhibition in vivo at 150 mg/kg was determined as 90%. The half-life in data set [23] is 40 h.
